One compound from ChEMBL document CHEMBL4038269, “Design, synthesis and evaluation of novel feruloyl-donepezil hybrids as potential multitarget drugs for the treatment of Alzheimer's disease” (Eur J Med Chem, 2017) can be followed below.

Experiment [1] has as its system Mus musculus. In words: Antiinflammatory activity in formalin-induced nociception Swiss mouse model assessed as reduction in time spent licking formalin injected hind paw during neurogenic phase at 100 umol/kg, po pretreated for 1 hr followed by formalin challenge measured up to 5 mins. The class given is functional, organism-based. The gist of the method: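 Male Swiss mice (22-28 g), n=8 per group, given oral vehicle (saline + DMSO 2%) or 100 µmol/kg 1 h before formalin (5% in 0.9% saline, 20 µl) into the right hind paw sub-plantar region. Morphine 39 µmol/kg i.p. was given 30 min before. Paw-licking time recorded at 0–5 min (neurogenic phase) and 20–30 min (inflammatory phase).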

Experiment [2] concerns SH-SY5Y. In words: Antioxidant activity in human SH-SY5Y cells assessed as reduction in H2O2-induced reactive oxygen species formation measured after 24 hrs by DCFH-DA probe based fluorescence assay. The class given is functional, cell-based.
In experiment [3] the test system is Mus musculus. Kind of experiment: Antinociceptive activity in carrageenan-induced Swiss mouse model of mechanical hyperalgesia at 100 umol/kg, po pretreated for 1 hr followed by carrageenan challenge measured at 3 hrs to 7 hrs post dose by Von Frey filament assay. The format is functional, organism-based. The gist of the method:
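Male Swiss mice (n=8) dosed orally with 100 µmol/kg or vehicle 1 h before intraplantar carrageenan (100 µg/paw). Mechanical threshold measured by up-and-down Von Frey method after 60 min acclimation on a wire screen. Started at 0.4 g filament, ≥6 trials at 10 s intervals, about 4 s per application. Reported as mean threshold in grams ± SEM.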

The test system of experiment [4] is SH-SY5Y. Kind of experiment: Copper chelating activity in human SH-SY5Y cells assessed as reduction in CuSO4/H2O2-induced reactive oxygen species formation at 10 to 20 uM after 30 mins by DCFH-DA probe based fluorescence assay. The class given is functional, cell-based. The gist of the method: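 SH-SY5Y cells seeded at 3 x 10^4 cells/well and preloaded with DCFH-DA (10 µg/mL, 30 min, room temperature). Then given compound (5, 10, 20 µM) with FeSO4/H2O2 or CuSO4/H2O2 for 30 min; metal 25 µM and H2O2 100 µM per figure legend. Fluorescence read at ex 485/em 535 nm, arbitrary units. Mean ± SD of three experiments.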

The test system of experiment [5] is SH-SY5Y. Kind of experiment: Antioxidant activity in human SH-SY5Y cells assessed as increase in GSH level at 20 uM after 24 hrs by MCB probe based assay relative to control. The format is functional. The gist of the method:
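SH-SY5Y cells (DMEM, 10% FBS, 37 °C, 5% CO2) seeded at 2 x 10^4 cells/well and grown 24 h. Treated with 20 µM compound for 3-24 h. Then 50 µM monochlorobimane in PBS for 30 min at 37 °C. GSH fluorescence read at ex 360/em 465 nm, as % of control cells. Mean ± SD of three independent experiments.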

The source made the active and inactive calls.

By IC50 is commonly meant the concentration at which inhibition is half-maximal. Take `COc1cc(/C=C/C(=O)OCC2CCN(Cc3ccccc3)CC2)ccc1O`: the outcome with Mus musculus [1], in the experiment with Mus musculus [3] and in the experiment on SH-SY5Y [4] was Active. The Activity result with SH-SY5Y [2] was “Dose-dependent effect”. Also, the IC50 in the experiment on SH-SY5Y [2] (Homo sapiens, SH-SY5Y, 24 h, read-out: IC50) turned out to be 16.9 µM. For the same compound, the “fold change (FC)” value with SH-SY5Y [5] is listed as 1.4.
